In ChEMBL document CHEMBL1122064, “Synthesis and biological evaluation of 17-[131I]iodo-9-telluraheptadecanoic acid, a potential imaging agent” (J Med Chem, 1982):

Assays:
[1] = test system: Rattus norvegicus; test: Distribution of radioactivity in kidneys of Fischer 344 female rat after 2 min of intravenous administration; format: ADME, organism-based, Kidney; details: in vivo
In short: (§1)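 Female Fischer 344 rats (10-12 weeks, 170-200 g) with food and water ad libitum. The 131I-labelled fatty acid was taken up in ethanol, added dropwise to stirred 6% BSA at 40 °C (final ethanol 10%), filtered, and injected into a lateral tail vein under ether. Rats were CO2-anaesthetised and killed; organs were excised, rinsed, blotted, weighed and Ge(Li)-counted. Results are mean (range) % injected dose/g.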

[2] = test system: Rattus norvegicus; test: Distribution of radioactivity in kidneys of Fischer 344 female rat after 30 min of intravenous administration; format: ADME, organism-based, Kidney; details: in vivo, 0.5 h
[3] = test system: Rattus norvegicus; test: Distribution of radioactivity in kidneys of Fischer 344 female rat after 4 days of intravenous administration; format: ADME, organism-based, Kidney; details: in vivo, 96 h; in short: as §1
[4] = test system: Rattus norvegicus; test: Distribution of radioactivity in kidneys of Fischer 344 female rat after 60 min of intravenous administration; format: ADME, organism-based, Kidney; details: in vivo, 1 h
[5] = test system: Rattus norvegicus; test: Distribution of radioactivity in kidneys of Fischer 344 female rat after 6 hr of intravenous administration; format: ADME, organism-based, Kidney; details: in vivo; in short: as §1
[6] = test system: Rattus norvegicus; test: Distribution of radioactivity in liver of Fischer 344 female rat after 10 min of intravenous administration; format: ADME, organism-based; details: in vivo; in short: as §1
[7] = test system: Rattus norvegicus; test: Distribution of radioactivity in blood of Fischer 344 female rat after 60 min of intravenous administration; format: ADME, organism-based; details: in vivo, 1 h
[8] = test system: Rattus norvegicus; test: Distribution of radioactivity in blood of Fischer 344 female rat after 6 hr of intravenous administration; format: ADME, organism-based; details: in vivo; in short: as §1
[9] = test system: Rattus norvegicus; test: Distribution of radioactivity in blood of Fischer 344 female rat after 7 days of intravenous administration; format: ADME, organism-based; details: in vivo, 168 h; in short: as §1
[10] = test system: Rattus norvegicus; test: Distribution of radioactivity in blood of Fischer 344 female rat after 2 hr of intravenous administration; format: ADME, organism-based; details: in vivo; in short: as §1
[11] = test system: Rattus norvegicus; test: Distribution of radioactivity in Thyroid of Fischer 344 female rat after 10 min of intravenous administration; format: ADME, organism-based; details: in vivo; in short: as §1
[12] = test system: Rattus norvegicus; test: Distribution of radioactivity in Thyroid of Fischer 344 female rat after 24 hr of intravenous administration; format: ADME, organism-based; details: in vivo; in short: as §1
[13] = test system: Rattus norvegicus; test: Distribution of radioactivity in Thyroid of Fischer 344 female rat after 2 hr of intravenous administration; format: ADME, organism-based; details: in vivo; in short: as §1
[14] = test system: Rattus norvegicus; test: Distribution of radioactivity in brain of Fischer 344 female rat after 10 min of intravenous administration; format: ADME, organism-based; details: in vivo; in short: as §1
[15] = test system: Rattus norvegicus; test: Distribution of radioactivity in brain of Fischer 344 female rat after 24 hr of intravenous administration; format: ADME, organism-based; details: in vivo; in short: as §1
[16] = test system: Rattus norvegicus; test: Distribution of radioactivity in brain of Fischer 344 female rat after 2 hr of intravenous administration; format: ADME, organism-based; details: in vivo; in short: as §1
[17] = test system: Rattus norvegicus; test: Distribution of radioactivity in brain of Fischer 344 female rat after 2 min of intravenous administration; format: ADME, organism-based; details: in vivo; in short: as §1
[18] = test system: Rattus norvegicus; test: Distribution of radioactivity in brain of Fischer 344 female rat after 30 min of intravenous administration; format: ADME, organism-based; details: in vivo, 0.5 h; in short: as §1
[19] = test system: Rattus norvegicus; test: Distribution of radioactivity in brain of Fischer 344 female rat after 4 days of intravenous administration; format: ADME, organism-based; details: in vivo, 96 h; in short: as §1
[20] = test system: Rattus norvegicus; test: Distribution of radioactivity in brain of Fischer 344 female rat after 60 min of intravenous administration; format: ADME, organism-based; details: in vivo, 1 h; in short: as §1
[21] = test system: Rattus norvegicus; test: Distribution of radioactivity in brain of Fischer 344 female rat after 6 hr of intravenous administration; format: ADME, organism-based; details: in vivo; in short: as §1
[22] = test system: Rattus norvegicus; test: Distribution of radioactivity in brain of Fischer 344 female rat after 7 days of intravenous administration; format: ADME, organism-based; details: in vivo, 168 h; in short: as §1
[23] = test system: Rattus norvegicus; test: Distribution of radioactivity in heart of Fischer 344 female rat after 10 min of intravenous administration; format: ADME, organism-based; details: in vivo; in short: as §1
[24] = test system: Rattus norvegicus; test: Distribution of radioactivity in heart of Fischer 344 female rat after 2 min of intravenous administration; format: ADME, organism-based; details: in vivo; in short: as §1
[25] = test system: Rattus norvegicus; test: Distribution of radioactivity in liver of Fischer 344 female rat after 24 hr of intravenous administration; format: ADME, organism-based; details: in vivo
In short: (§2)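 Female Fischer 344 rats, 10-12 weeks old, 170-200 g, fed ad libitum. The 131I-labelled fatty acid was dissolved in absolute ethanol, added dropwise to stirred 6% bovine serum albumin at 40 °C (final ethanol 10%), filtered, and injected into a lateral tail vein under ether anaesthesia. Organs were excised, rinsed, blotted and weighed, then counted by Ge(Li) analyzer as percent injected dose/g.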

[26] = test system: Rattus norvegicus; test: Distribution of radioactivity in liver of Fischer 344 female rat after 2 hr of intravenous administration; format: ADME, organism-based; details: in vivo; in short: as §1
[27] = test system: Rattus norvegicus; test: Distribution of radioactivity in liver of Fischer 344 female rat after 2 min of intravenous administration; format: ADME, organism-based; details: in vivo; in short: as §2
[28] = test system: Rattus norvegicus; test: Distribution of radioactivity in liver of Fischer 344 female rat after 30 min of intravenous administration; format: ADME, organism-based; details: in vivo, 0.5 h
In short: (§3)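 Female Fischer 344 rats, 10-12 weeks, 170-200 g, fed ad libitum. The labelled fatty acid was given in 6% bovine serum albumin via a lateral tail vein under ether anaesthesia. Rats were killed by CO2 anaesthesia and cervical fracture; organs were excised, rinsed, blotted, weighed and counted by Ge(Li) analyzer. Results are mean percent injected dose/g with range.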

[29] = test system: Rattus norvegicus; test: Distribution of radioactivity in liver of Fischer 344 female rat after 4 of days intravenous administration; format: ADME, organism-based; details: in vivo; in short: as §2
[30] = test system: Rattus norvegicus; test: Distribution of radioactivity in liver of Fischer 344 female rat after 60 min of intravenous administration; format: ADME, organism-based; details: in vivo, 1 h; in short: as §3
[31] = test system: Rattus norvegicus; test: Distribution of radioactivity in liver of Fischer 344 female rat after 6 hr of intravenous administration; format: ADME, organism-based; details: in vivo; in short: as §2

SMILES: O=C(O)CCCCCCCC[Te]CCCCCCCC[131I]
- Distribution of radioactivity [1]: 1.36 dose g-1
- Distribution of radioactivity [2]: 0.8 dose g-1
- Distribution of radioactivity [3]: 0.03 dose g-1
- Distribution of radioactivity [4]: 0.68 dose g-1
- Distribution of radioactivity [5]: 0.36 dose g-1
- Distribution of radioactivity [6]: 3.23 dose g-1
- Distribution of radioactivity [7]: 0.64 dose g-1
- Distribution of radioactivity [8]: 0.44 dose g-1
- Distribution of radioactivity [9]: 0.009 dose g-1
- Distribution of radioactivity [10]: 0.61 dose g-1
- Distribution of radioactivity [11]: 12.1 dose g-1
- Distribution of radioactivity [12]: 475 dose g-1
- Distribution of radioactivity [13]: 166 dose g-1
- Distribution of radioactivity [14]: 0.11 dose g-1
- Distribution of radioactivity [15]: 0.03 dose g-1
- Distribution of radioactivity [16]: 0.04 dose g-1
- Distribution of radioactivity [17]: 0.17 dose g-1
- Distribution of radioactivity [18]: 0.06 dose g-1
- Distribution of radioactivity [19]: < 0.007 dose g-1
- Distribution of radioactivity [20]: 0.05 dose g-1
- Distribution of radioactivity [21]: 0.03 dose g-1
- Distribution of radioactivity [22]: < 0.002 dose g-1
- Distribution of radioactivity [23]: 2.01 dose g-1
- Distribution of radioactivity [24]: 2.39 dose g-1
- Distribution of radioactivity [25]: 0.13 dose g-1
- Distribution of radioactivity [26]: 1.02 dose g-1
- Distribution of radioactivity [27]: 3.71 dose g-1
- Distribution of radioactivity [28]: 1.75 dose g-1
- Distribution of radioactivity [29]: 0.02 dose g-1
- Distribution of radioactivity [30]: 1.16 dose g-1
- Distribution of radioactivity [31]: 0.51 dose g-1
